Measurements from different studies.
Each line is one published result; the experiments were not run side by side.
Target: Macrophage-stimulating protein receptor (MST1R, Homo sapiens, UniProt Q04912)

SMILES	test	setting	quantity	value
Cc1noc([C@H]2C[C@@H](c3ccc(C(F)(F)F)cc3)CN(C(=O)N3CCS(=O)(=O)C3)C2)n1	cell-free assay, competition with immobilised ligand	1 µM	remaining binding	100%
CCN(CC)CCNC(=O)c1c(C)[nH]c(/C=C2\C(=O)Nc3ccc(F)cc32)c1C	cell-free assay	10 µM	inhibition	-1%
Cn1nc(C(F)(F)F)cc1-c1cnc(N2CCc3cc(S(=O)(=O)Nc4c(F)cc(Cl)cc4F)cc(N4CCCC4=O)c32)nc1	cell-free assay, competition with immobilised ligand	1 µM	remaining binding	100%
COc1cc2c(Nc3ccc(Br)cc3F)ncnc2cc1OCC1CCN(C)CC1	cell-free assay	0.5 µM	remaining signal	93.6%
CCCCNc1ncc2c(-c3ccc(F)cc3)nn(C[C@H]3CC[C@H](N)CC3)c2n1	target engagement in cells, inhibitor, chemoproteomics	20 mM	inhibition	-12.3%
CC/C(=N\NC(=O)NCc1cccc(O)c1)c1ccc(O)c(C)c1O	enzyme activity, inhibitor	0.1 µM	inhibition	-1.5%
O=C(N1CCS(=O)(=O)CC1)N1C[C@H](c2ccc(OC(F)(F)F)cc2)C[C@H](c2nc(C3CC3)no2)C1	cell-free assay, competition with immobilised ligand	1 µM	remaining binding	100%
CCCOc1ccc(OC)c(F)c1C(=O)c1ccc(C(=O)N[C@@H]2CNC[C@H]2NC(=O)c2ccc3[nH]ncc3c2)cc1	enzyme activity, inhibitor	10 µM	remaining activity	64%
CC(=O)c1c(NS(C)(=O)=O)c2cc(-c3ccc(Cl)cc3)c(-c3ccc(Cl)cc3Cl)nc2n(C)c1=O	cell-free assay, competition with immobilised ligand	1 µM	remaining binding	88%
CC(C)(O)[C@H]1CC[C@H](Nc2ccc3ncc(-c4cccc(C(F)(F)F)c4)n3n2)CC1	enzyme activity, inhibitor	1 µM	remaining activity	101%
Cc1sc(C(=O)NC2COC2)cc1-n1cc(NC(=O)Nc2c(F)cccc2Cl)cn1	enzyme activity, inhibitor	10 µM	remaining activity	96.9%
COc1cc2ncnc(Nc3ccc(Oc4ccccc4)c(C)c3C)c2cc1OC	enzyme activity, inhibitor	1 µM	inhibition	-3%
CCCS(=O)(=O)Nc1ccc(F)c(C(=O)c2c[nH]c3ncc(-c4ccc(Cl)cc4)cc23)c1F	enzyme activity, inhibitor	1 µM	inhibition	< 10%
Oc1cccc(-c2nc(N3CCOCC3)c3oc4ncccc4c3n2)c1	cell-free assay	0.5 µM	remaining signal	94.3%
CCN(CC)CCNC(=O)c1c(C)[nH]c(/C=C2\C(=O)Nc3ccc(F)cc32)c1C	enzyme activity, inhibitor	1 µM	remaining activity	138%
CNC(=O)c1cc(Oc2ccc(NC(=O)Nc3ccc(Cl)c(C(F)(F)F)c3)cc2)ccn1	cell-free assay	10 µM	inhibition	-5%
O=C(Nc1ccc(Oc2ccc(F)cc2)cc1)N1CCc2ncccc2[C@H]1c1ccc(F)cc1	cell-free assay, competition with immobilised ligand	1 µM	remaining binding	98%
CNC(=O)c1cc2c(Oc3ccc(NC(=O)C4(C(=O)Nc5ccc(F)cc5)CC4)cc3)ccnc2cc1OC	enzyme activity, inhibitor, radiometric	1 µM	inhibition	90%
